We go through six compounds from ChEMBL document CHEMBL1123091, “Synthesis and antiviral evaluation of nucleosides of 5-methylimidazole-4-carboxamide” (J Med Chem, 1985).

Series [1] deals with Human alphaherpesvirus 1. The series can be described thus: Compound was tested for antiviral activity in HeLa Cell cultures, against herpes simplex virus type 1 (HSV-1), cytopathic effect induced by the virus (CPE). The series is classed as functional. An outline of the steps:
(§1)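 HeLa cells grown to confluency in petri dishes, then infected (or mock-infected) with HSV-1 at 0.5 PFU/cell. Test compound added at a range of concentrations.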
Background: Damage to the host cells serves as the signal in cytopathic effect assays.

A short description of series [2]: Compound was tested for antiviral activity in HeLa Cell cultures, against herpes simplex virus type 1 (HSV-1). The series is classed as organism-based. Conditions: human alphaherpesvirus 1, HeLa cell cultures; read-out: Tox50. In a few lines: as §1
The subject of series [3] is Vesicular stomatitis virus. Briefly: Compound was tested for antiviral activity in HeLa Cell cultures, against vesicular stomatitis virus (VSV), cytopathic effect induced by the virus (CPE). The series is classed as functional. In a few lines: (§2)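 HeLa cells grown to confluency in petri dishes, then infected (or mock-infected) with VSV at 0.01 PFU/cell. Test compound added at a range of concentrations.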

A short description of series [4]: Compound was tested for antiviral activity in HeLa Cell cultures, against vesicular stomatitis virus (VSV). Conditions: read-out: Tox50. The series is classed as ADME, organism-based. In a few lines:
as §2

The test system of series [5] is Human alphaherpesvirus 1. Briefly: Compound was tested for antiviral activity in HeLa Cell cultures, against herpes simplex virus type 1 (HSV-1) expressed as cytopathic effect induced by the virus (CPE). The series is classed as functional. In a few lines:
as §1

The test system of series [6] is Vesicular stomatitis virus. Briefly: Compound was tested for antiviral activity in HeLa Cell cultures, against vesicular stomatitis virus (VSV) expressed as cytopathic effect induced by the virus (CPE). The series is classed as functional. In a few lines:
as §2

Series [7] can be described thus: Compound was tested for antiviral activity in HeLa Cell cultures against vesicular stomatitis virus (VSV). The series is classed as ADME, organism-based. The following applies: read-out: Tox50. In a few lines:
as §2

Series [8] in a line: Compound was tested for antiviral activity in HeLa Cell cultures against herpes simplex virus type 1 (HSV-1). The series is classed as organism-based. The following applies: human alphaherpesvirus 1, HeLa cell cultures; read-out: Tox50. An outline of the steps:
as §1

Converted amounts (≈) assume the structure as drawn. Where only a bound is given, the exact number is not on record here.

For the compound `Cc1c(C(N)=O)ncn1[C@@H]1C[C@H](O)[C@@H](CO)O1`, the CPE50 was more than 200 µg/mL in the series on Human alphaherpesvirus 1 [1] and 150 µg/mL in series [3]. Moreover, the values for the CC50 in series [2] and in series [4] were more than 200 µg/mL and more than 400 µg/mL, respectively.

On to `Cc1c(C(N)=O)ncn1[C@H]1C[C@H](O)[C@@H](CO)O1`, for which the CPE50 (with Human alphaherpesvirus 1 [5]; in series [6]) was 150 µg/mL each time. Also, the CC50 was more than 400 µg/mL in series [7] and 300 µg/mL (≈ 1240 µM) in series [8].

For the compound `NC(=O)c1ncn([C@@H]2O[C@H](CO)[C@@H](O)[C@H]2O)n1` [RIBAVIRIN], the CPE50 with Human alphaherpesvirus 1 [1] is 75 µg/mL; in series [3] it was 15 µg/mL. Moreover, the CC50 in series [2] and in series [4] was 400 µg/mL (≈ 1640 µM) each time.

As to `Cc1c(C(N)=O)ncn1C1O[C@H](CO)[C@@H](O)[C@H]1O` (some centres not stated), the CPE50 was found to be 75 µg/mL in the series with Human alphaherpesvirus 1 [1] and 125 µg/mL in series [3]. Further, the CC50 in series [2] and in series [4] was more than 400 µg/mL each time.

Turning to `Cc1c(C(N)=O)ncn1COCCO`, the results for the CPE50 (in the series on Human alphaherpesvirus 1 [1]; in series [3]) were more than 200 µg/mL and 180 µg/mL, respectively. In addition, the CC50 in series [2] and in series [4] was more than 200 µg/mL throughout.

`Cc1[nH]cnc1C(N)=O` showed a CPE50 with Human alphaherpesvirus 1 [1] of more than 200 µg/mL. The CC50 in series [2] is more than 200 µg/mL.
